Most compounds without a hit are left out; they make up all but 4.2% or so of the library.
ANO1 activ: activates or potentiates the mouse TMEM16A chloride channel; B-score at 10 µM; hit rate 0.3% among 340,000; AID 623877; HEK293 TMEM16A/YFP-H148Q/I152L, iodide quench fluorescence; stronger effect = lower value; Q8BHY3;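 active = fluorescence-ratio B-score plate-corrected deviation score at least 3 library SD below zero, with starting fluorescence score within 5 deviations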;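 note: channel opened by trigger with iodide after compound preincubation; score built on the fluorescence ratio of max minus min over baseline; more negative score means more quench and so TMEM16A activation or potentiation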
Target sequence (Q8BHY3 whole entry, looked up): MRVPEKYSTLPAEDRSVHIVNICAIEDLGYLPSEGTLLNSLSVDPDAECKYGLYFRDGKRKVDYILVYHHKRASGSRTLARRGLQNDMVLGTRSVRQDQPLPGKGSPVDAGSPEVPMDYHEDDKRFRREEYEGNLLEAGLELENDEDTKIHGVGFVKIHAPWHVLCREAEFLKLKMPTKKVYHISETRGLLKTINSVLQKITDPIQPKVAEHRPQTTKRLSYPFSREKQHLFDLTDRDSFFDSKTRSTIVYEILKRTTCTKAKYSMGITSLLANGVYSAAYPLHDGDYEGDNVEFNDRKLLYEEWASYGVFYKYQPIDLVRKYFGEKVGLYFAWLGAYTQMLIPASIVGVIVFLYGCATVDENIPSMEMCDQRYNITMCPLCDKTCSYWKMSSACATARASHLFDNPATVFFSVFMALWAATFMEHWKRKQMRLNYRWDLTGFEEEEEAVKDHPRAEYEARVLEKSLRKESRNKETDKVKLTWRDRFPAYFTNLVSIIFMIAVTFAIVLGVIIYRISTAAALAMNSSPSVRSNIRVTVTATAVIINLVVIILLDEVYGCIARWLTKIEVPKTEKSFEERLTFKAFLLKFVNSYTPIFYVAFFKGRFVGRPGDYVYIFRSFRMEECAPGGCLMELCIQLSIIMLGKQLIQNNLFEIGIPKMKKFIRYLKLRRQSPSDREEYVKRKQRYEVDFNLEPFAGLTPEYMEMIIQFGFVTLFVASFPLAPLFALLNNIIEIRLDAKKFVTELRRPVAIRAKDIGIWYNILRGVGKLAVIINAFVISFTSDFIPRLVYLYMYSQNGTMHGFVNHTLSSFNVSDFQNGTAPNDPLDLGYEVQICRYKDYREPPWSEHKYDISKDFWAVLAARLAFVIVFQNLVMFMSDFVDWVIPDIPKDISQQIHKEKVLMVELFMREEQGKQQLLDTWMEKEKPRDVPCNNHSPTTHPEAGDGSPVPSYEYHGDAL
XBP1 UPR activ: activators of adaptive arm of unfolded protein response (XBP1); CHO-XBP1 luciferase reporter, IRE1-XBP1 UPR activation, luminescence; percent of tunicamycin response, DMSO as zero; activation, % at 20 µM; AID 463104; hit rate 0.33% among 330,000;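 active = versus positive control, 20 µM dose yields 30% or more activation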
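Material: CHO cell line with stable XBP1 luciferase reporter; schedule: 16-18 h cell attachment at 37 °C, then 6 h compound exposure; signal: glow luminescence from Steady-Glo reagent; medium: serum-containing F12 medium, 10% FBS; benchmarks: tunicamycin 10 µg/mL and vehicle-only wells; read-out: percent activation relative to tunicamycin reference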
UPR CHOP act: activators of apoptotic arm of unfolded protein response (CHOP). hit rate 0.34% among 330,000. CHO-CHOP luciferase reporter, UPR activation, luminescence; percent of tunicamycin response over DMSO baseline. AID 449763. activation, % at 10 µM;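 active = at 10 µM dose, activation of 40% or more, normalized to positive control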
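Material: CHO-CHOP cells, stable luciferase reporter of PERK-eIF2a-CHOP signalling; quantity: 500 reporter cells seeded per well; buffer or medium: F12 medium containing 10% fetal bovine serum; compound: one dose, 10 µM in 0.5% DMSO; incubation: 6 h compound treatment, 37 °C; measured by: Steady-Glo luciferase luminescence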
Hep lipid drop: hepatic lipid droplet formation modulation; inhibition, % at 6.5 µM; hit rate 0.4% among 240,000; AML12 mouse hepatocytes, oleate lipid droplets, BODIPY imaging;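 active = lipid droplet intensity inhibited by at least 50%, with more than 500 cells counted; inconclusive = wells with under 300 cells, treated as cytotoxic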
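Material – AML12 mouse liver cells · Also added – oleate loading, 100 µM · Compound dosing – 6.5 µM single-point dosing · Times – overnight treatment with compound plus oleate · Measured by – fluorescence imaging, 20x objective, two fields per well · Read-out – percent inhibition of filter-corrected integrated lipid droplet intensity per well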
TMEM16A inh: mouse TMEM16A channel inhibition, primary screen. HEK293 TMEM16A/YFP iodide influx fluorescence, ionomycin. normalized B-score (activity score, 25-100; higher = stronger inhibition) at 10 µM. hit rate 1.2% among 310,000. AID 588511;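 active = ratio plate-corrected score three or more library SD toward inhibition, starting fluorescence score within five deviations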;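 note: score derived from kinetic fluorescence span divided by baseline fluorescence per well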
CHOP inhibitor: CHOP inhibition in unfolded protein response; inhibition, % at 10 µM; hit rate 3.8% among 220,000; CHO-K1 CHOP-promoter luciferase, tunicamycin-induced, 15-18 h; AID 2732;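 active = compounds that reduced the stress-induced luciferase reporter signal by more than about 70% of percent inhibition, limit read from the data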
CHOP UPR conf: confirmation of apoptotic unfolded protein response (CHOP) activators; shares compounds with UPR CHOP act; CHO-CHOP cells, CHOP-luciferase reporter luminescence; percent of tunicamycin response, DMSO as zero; activation, % at 10 µM; hit rate 64% among 1,000; AID 463112; in the data active = activation above about 33%
A number is an active result; . = inactive; ? = inconclusive; / = not tested or not shown.

SMILES	ANO1 activ	XBP1 UPR activ	UPR CHOP act	Hep lipid drop	TMEM16A inh	CHOP inhibitor	CHOP UPR conf
O=C(Nc1ccc(S(=O)(=O)N2CCOCC2)cc1)c1ccc(Cl)cc1	.	.	.	.	.	.	/
CCOc1ccc(CCNC(=O)C2CCN(S(=O)(=O)N3CCOCC3)CC2)cc1OCC	.	.	.	/	.	.	/
COc1cc(Cl)c(NC2=CC(=O)C(=O)c3ccccc32)c(OC)c1	.	.	51	/	/	/	.
N#Cc1c2ccccc2nc2ccccc12	.	.	.	.	.	.	/
Cc1cc(NC(=O)Nc2ccccc2)n(C(C)(C)C)n1	.	.	.	/	.	/	/
Cc1c([C@H]2[C@@H](CC#N)C2(C)C)c2ccccc2n1C	.	.	.	.	.	.	/
COCC(=O)N1CCN(c2cccc(C(F)(F)F)c2)CC1	.	.	.	.	.	.	/
CCN1CCN(Cc2c(O)ccc3c2O/C(=C\C=C\c2ccccc2)C3=O)CC1	.	.	154	.	.	.	.
Cc1cc(N/N=C/c2ccc(F)cc2)nc(-n2nc(C)cc2C)n1	.	.	73	.	.	90	.
Cc1c(C(=O)N(C)C2CC(C)(C)NC(C)(C)C2)oc2c(F)cccc12	.	.	.	.	.	/	/
CCN(CC)S(=O)(=O)c1cc(NC(=O)Cn2ncc(Cl)c(Cl)c2=O)ccc1C	.	.	95	.	.	.	67
O=S(=O)(CCSc1nc2ccccc2s1)c1nc2ccccc2s1	.	.	108	.	.	.	154
CCCOc1ccccc1OCC(=O)Nc1cc(Cl)ccc1-n1cncn1	.	.	.	/	.	/	/
CC(C)OC(=O)/C(C#N)=C/c1c[nH]c2ccccc12	.	.	.	.	.	.	/
Cc1ccc(C(=O)/C=C/C(=O)c2ccc(C)cc2)cc1	.	.	139	.	.	106	370
Cc1sc2ncnc(N3CCN(S(=O)(=O)c4ccc(C(C)(C)C)cc4)CC3)c2c1C	.	.	.	/	/	/	/
O=C(CN1C(=O)/C(=C/c2cccc(Br)c2)SC1=S)Nc1cccnc1	.	.	.	.	.	.	/
CCSC1(SCC)N=C(N)C2(C#N)C(c3ccc(F)cc3)C12C#N (stereo not given)	.	.	61	/	.	82	124
CCOc1ccc(S(=O)(=O)N2CCCC(C(=O)NCCN3CCOCC3)C2)cc1Cl (stereo not given)	.	.	.	.	.	/	/
O=C(C=C=Nc1ccccc1)C(=O)N=C=Cc1ccccc1	.	.	225	.	.	96	135
CCCCC1CCC(C(=O)N(CCCC)c2c(N)n(CCCC)c(=O)[nH]c2=O)CC1 (stereo not given)	.	.	115	.	.	/	35
O=C1CC(c2ccsc2)c2ccc3ccccc3c2N1 (stereo not given)	.	.	.	.	.	.	/
COC(=O)c1cc(=O)n(CCc2ccc(OC)cc2)c(=Nc2ccc(F)c(Cl)c2)s1	.	.	60	/	.	.	40
COc1ccc(C(=O)C2CCN(C(=O)Nc3ccc(C)cc3)CC2)cc1	.	.	.	.	.	/	/
CC(c1ccco1)N(C(=O)c1ccc(F)cc1)c1ccccn1 (stereo not given)	.	.	.	.	.	.	/
SMILES	ANO1 activ	XBP1 UPR activ	UPR CHOP act	Hep lipid drop	TMEM16A inh	CHOP inhibitor	CHOP UPR conf
Cc1ccc(-c2noc(CCC(=O)NC3CCCC3)n2)cc1	.	.	.	.	.	/	/
Cc1nn(-c2cccc3cccnc23)c(=O)c2ccccc12	/	.	45	.	.	.	.
Cc1ccc(-c2csc3ncnc(Sc4nnc(CN5CCCCCC5=O)o4)c23)cc1	.	.	82	/	.	/	80
COc1ccc(/C=C/C=N/NC(=O)COc2ccc(OC)cc2)cc1	.	.	.	.	.	.	/
Cc1ccc(S(=O)(=O)N2CCN(C(=O)N(C)C)CC2)cc1C	.	.	.	.	.	.	/
CCN=C1SC(C(=O)Nc2cccc(Cl)c2)CC(=O)N1CC (stereo not given)	.	.	.	.	.	.	/
CCOCCCNC(=S)N1CCN(c2nc(-c3ccccc3)cs2)CC1	.	.	.	.	.	/	/
O=C(N/N=C/c1ccccn1)c1cc([N+](=O)[O-])cc([N+](=O)[O-])c1	.	.	45	.	.	.	65
Oc1ccc(Nc2nc(-c3ccc4ccccc4c3)cs2)cc1	.	.	63	.	.	/	.
COCCN=c1scc(-c2cccs2)n1/N=C/c1ccc(O)c(O)c1O	.	.	347	.	.	.	104
O=C(Cn1ncc(Cl)c(Cl)c1=O)c1ccc2c(c1)OCCO2	.	.	45	/	/	/	48
O=C(N/N=C/c1ccsc1)c1c[nH]c2ccccc12	.	.	.	.	.	/	/
O=C1C2CC=CCC2C(=O)N1c1ccc(NCCc2ccc(Cl)cc2)c([N+](=O)[O-])c1 (stereo not given)	.	.	46	.	.	.	.
CCOC(=O)C(=Cc1ccc(-n2cncn2)cc1)C(=O)OCC	.	.	119	.	.	.	93
O=C1CC(c2ccccc2)CC(O)=C1C=Nc1ccc(Cl)cc1 (stereo not given)	.	.	43	.	.	83	.
Nc1c(C(=O)c2ccc(Cl)cc2)sc2nsc(SCCN3CCOCC3)c12	.	.	.	.	.	.	/
COc1ccc(C(OCC(O)CN2CCC(O)CC2)c2ccc(OC)cc2)cc1 (stereo not given)	.	.	.	.	.	/	/
Cc1c(C(=O)O)sc2[nH]c(=O)n(Cc3ccccc3)c(=O)c12	.	.	.	.	.	/	/
CC(=O)c1ccc(N2C(=NC(=O)CCC3CCCC3)SC3CS(=O)(=O)CC32)cc1 (stereo not given)	.	.	.	.	.	/	/
CCOC(=O)c1ccc(CN2Cc3ccccc3C2=O)cc1	.	.	.	/	.	/	/
COc1cc2[nH]c3c(Cl)ncnc3c2cc1OC	.	.	.	.	.	.	/
Cn1c(=O)cc(SCC(=O)NCC2CCCO2)c2ccc(Cl)cc21 (stereo not given)	.	.	.	.	.	.	/
CCC(=O)Nc1ccc(C(=O)Cn2ncc(Cl)c(Cl)c2=O)cc1	.	.	63	.	.	.	74
C/C(=N\NC(=O)c1cc(O)ccc1O)c1cccc(NC(=O)c2ccc(Cl)cc2)c1	.	.	72	.	.	/	.
COc1cc2c3c(c1)C(C)=CC(C)(C)N3C(=O)C2=O	.	.	.	.	.	.	/
O=C(O)CCN1C(=O)/C(=C\c2cccc(OCC(=O)Nc3ccc(Cl)cc3)c2)SC1=S	.	.	.	.	.	.	/

Bioassay records as filed in PubChem BioAssay.
